Assay results as given in ChEMBL document CHEMBL5252642, “Design and synthesis of naturally-inspired SARS-CoV-2 inhibitors” (RSC Med Chem, 2023).
Activity calls are given as the source filed them. The calls are words filed in the database; no cut-off is given here.

Key:
[1] = Cytotoxicity against human A549-ACE2 cells; assay type: toxicity, cell-based
Procedure, shortened: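 A549-ACE2 cells (2,000/well) were exposed to compounds for 72 h. Viability was read as CellTiter-Glo luminescence. Controls were 0.5% DMSO and 10 µM camptothecin. Values come from triplicate dose-response curves.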

SARS-CoV-2 = assay: Antiviral activity against SARS-CoV-2 BetaCoV/France/IDF0372/2020 infected human A549-ACE2 cells assessed as inhibition of viral replication by qRT-PCR analysis; assay type: functional, organism-based; conditions: Severe acute respiratory syndrome coronavirus 2, BetaCoV/France/IDF0372/2020, A549-ACE2
[2] = target: Replicase polyprotein 1ab (Severe acute respiratory syndrome coronavirus 2, UniProt P0DTD1); assay: (§1) Inhibition of SARS-CoV-2 nsp14 guanine-N7-methyltransferase activity
Procedure, shortened: (§2)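 Compounds were serially titrated from 8 µM to 2 mM DMSO stocks, giving 5% DMSO final. They were preincubated 2 h at 23 °C with 1.5 nM nsp14 in 20 mM Tris-HCl pH 7.5, 0.25 mM MgCl2, 1 mM TCEP and 0.01% Triton X-100. Then 50 nM RNA and 0.25 µM 3H-SAM were added for 20 min. Radioactivity was read. Tests were in triplicate, with SAH as positive control and curves constrained to 0–100.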

[3] = (§3) Inhibition of SARS-CoV-2 N-terminus His tagged nsp10/nsp16 complex expressed in Escherichia coli using [3H]SAM as substrate by scintillation proximity assay; set-up: species or system Severe acute respiratory syndrome coronavirus 2
Procedure, shortened: (§4)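 Compounds were serially titrated from 8 µM to 2 mM DMSO stocks, giving 5% DMSO final. They were preincubated 2 h at 23 °C with 125 nM nsp10–nsp16 (8:1) in 50 mM Tris-HCl pH 7.5, 1.5 mM MgCl2, 1 mM TCEP and 0.01% Triton X-100. Then 0.8 µM RNA and 2 µM SAM (30% 3H-SAM) were added for 30 min at 23 °C. Radioactivity was read. Tests were in triplicate, with curves constrained to 0–100.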

[4] = target: Replicase polyprotein 1ab (Severe acute respiratory syndrome coronavirus 2) (UniProt P0DTD1); assay: as §1; procedure, shortened: as §2
[5] = tested on: Severe acute respiratory syndrome coronavirus 2; assay: as §3; procedure, shortened: as §4

Row | Compound | CC50 [1] [µM] | EC50 (SARS-CoV-2) [µM] | IC50 [2] [µM] | IC50 [3] [µM] | inhibition [4] | inhibition [5]
1 | Cc1ccc(S(=O)(=O)N2C[C@@]34CN(Cc5ccccc5)C[C@@H](O3)[C@@H]3[C@H]4[C@@]2(C(C)C)C=C[C@@H]3O)cc1 | > 50 | 17 |  |  |  | 
2 | Cc1ccc(S(=O)(=O)N2C[C@@]34CN(CCc5c[nH]c6ccccc56)C[C@@H](O3)[C@@H]3[C@H]4[C@@]2(C(C)C)CC[C@@H]3O)cc1 | 13 | 8.3 |  |  |  | 
3 | Cc1ccc(S(=O)(=O)N2C[C@@]34CN(Cc5nc6ccccc6s5)C[C@@H](O3)[C@H]3C(=O)CC[C@]2(C(C)C)[C@H]34)cc1 | 37 | 5.3 |  |  |  | 
4 | COc1cc(CN2C[C@H]3O[C@]4(C2)CN(S(=O)(=O)c2ccc(C)cc2)[C@]2(C(C)C)CC[C@H](O)[C@H]3[C@H]42)cc(OC)c1 | 13 | 5.6 |  |  |  | 
5 | Cc1ccc(S(=O)(=O)N2C[C@@]34CN(C(=O)c5cccs5)C[C@@H](O3)[C@@H]3[C@H]4[C@@]2(C(C)C)CC[C@@H]3O)cc1 | > 50 | 16 |  |  |  | 
6 | CNC(=O)N1C[C@H]2O[C@]3(C1)CN(S(=O)(=O)c1ccc(C)cc1)[C@]1(C(C)C)CC[C@H](O)[C@H]2[C@H]31 | > 50 | > 50 |  |  |  | 
7 | Cc1ccc(S(=O)(=O)N2C[C@@]34CN(C(=O)c5cccs5)C[C@@H](O3)[C@H]3[C@@H](Oc5cc(C)nc(N)n5)CC[C@]2(C(C)C)[C@H]34)cc1 | > 50 | > 50 |  |  |  | 
8 | Nc1ncnc2c1ncn2[C@@H]1O[C@H](CSCC[C@H](N)C(=O)O)[C@@H](O)[C@H]1O [S-ADENOSYLHOMOCYSTEINE] |  |  | 0.22 | 3.9 |  | 
9 | Cc1ccc(S(=O)(=O)N2C[C@@]34CN(Cc5ccccc5)C[C@@H](O3)[C@H]3[C@@H](Oc5ncccn5)CC[C@]2(C(C)C)[C@H]34)cc1 | 6.3 | 6.2 |  |  |  | 
10 | COc1ccc(CCN2C[C@H]3O[C@]4(C2)CN(S(=O)(=O)c2ccc(C)cc2)[C@]2(C(C)C)C=C[C@H](O)[C@H]3[C@H]42)cc1 | 12 | 3.7 |  |  | inactive | inactive
11 | Cc1ccc(S(=O)(=O)N2C[C@@]34CNC[C@@H](O3)[C@H]3C(=O)CC[C@]2(C(C)C)[C@H]34)cc1 | > 50 | > 50 |  |  |  | 
12 | Cc1ccc(S(=O)(=O)N2C[C@@]34CN(C)C[C@@H](O3)[C@H]3[C@@H](Oc5ncccn5)CC[C@]2(C(C)C)[C@H]34)cc1 | 17 | 20 |  |  |  | 
13 | Cc1ccc(S(=O)(=O)N2C[C@@]34CN(C(=O)C5CC5)C[C@@H](O3)[C@H]3[C@@H](Oc5ncccn5)CC[C@]2(C(C)C)[C@H]34)cc1 | > 50 | > 40 |  |  |  | 
14 | Cc1ccc(S(=O)(=O)N2C[C@@]34CN(C)C[C@@H](O3)[C@H]3C(=O)CC[C@]2(C(C)C)[C@H]34)cc1 | > 50 | > 50 |  |  |  | 
15 | COc1ccc(CCN2C[C@H]3O[C@]4(C2)CN(S(=O)(=O)c2ccc(C)cc2)[C@]2(C(C)C)C=CC(=O)[C@H]3[C@H]42)cc1 | 6.6 | 13 |  |  |  | 
16 | COc1ccc(CCN2C[C@H]3O[C@]4(C2)CN(S(=O)(=O)c2ccc(C)cc2)[C@]2(C(C)C)C=C[C@H](Oc5ncccn5)[C@H]3[C@H]42)cc1 |  | > 50 |  |  |  | 
17 | Cc1ccc(S(=O)(=O)N2C[C@@]34CN(Cc5ccccc5)C[C@@H](O3)[C@H]3C(=O)C=C[C@]2(C(C)C)[C@H]34)cc1 | 14 | 16 |  |  |  | 
18 | COc1cc(CN2C[C@H]3O[C@]4(C2)CN(S(=O)(=O)c2ccc(C)cc2)[C@]2(C(C)C)CC[C@H](OCCCN(C)C)[C@H]3[C@H]42)cc(OC)c1 | 7.7 | 1.4 | > 100 |  |  | inactive
19 | Cc1ccc(S(=O)(=O)N2C[C@@]34CN(Cc5nc6ccccc6s5)C[C@@H](O3)[C@@H]3[C@H]4[C@@]2(C(C)C)CC[C@@H]3O)cc1 | 12 | 6.6 |  |  |  | 
20 | Cc1ccc(S(=O)(=O)N2C[C@@]34CN(C(=O)c5ccc(N)cn5)C[C@@H](O3)[C@@H]3[C@H]4[C@@]2(C(C)C)CC[C@@H]3O)cc1 | > 50 | 37 |  |  |  | 
21 | Cc1ccc(S(=O)(=O)N2C[C@@]34CN(C(=O)c5ccc(F)cc5N)C[C@@H](O3)[C@@H]3[C@H]4[C@@]2(C(C)C)CC[C@@H]3O)cc1 | 20 | 14 |  |  |  | 
22 | Cc1ccc(S(=O)(=O)N2C[C@@]34CN(Cc5ccccc5)C[C@@H](O3)[C@H]3C(=O)CC[C@]2(C(C)C)[C@H]34)cc1 | 5.8 | 8.4 |  |  |  | 
23 | COCn1ccc(N2C[C@H]3O[C@]4(C2)CN(S(=O)(=O)c2ccc(C)cc2)[C@]2(C(C)C)CC[C@H](O)[C@H]3[C@H]42)nc1=O | > 50 | > 17 |  |  |  | 
